Measured values taken from ChEMBL document CHEMBL2021899, “Anti-AIDS agents 89. Identification of DCX derivatives as anti-HIV and chemosensitizing dual function agents to overcome P-gp-mediated drug resistance for AIDS therapy” (Bioorg Med Chem Lett, 2012).

What was measured:
[1] = tested on: Human immunodeficiency virus; assay: Antiviral activity against HIV/NL4-3 infected in human TZM-bl cells assessed as inhibition of viral replication after 48 hrs by luciferase reporter gene assay; assay type: functional, organism-based; details: Human immunodeficiency virus 1, NL4-3, TZM-bl
[2] = Cytotoxicity against human TZM-bl cells after 48 hrs by CytoTox-GloTM assay; assay type: cell-based
[3] = tested on: KB; assay: Reversal of p-glycoprotein-mediated multidrug resistance in human vincristine-resistance KB cells assessed as potentiation of vincristine-induced cytotoxicity at 4 uM after 48 hrs by SRB assay; assay type: cell-based
How it was run: (§1)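 Vincristine-resistant, P-gp over-expressing KB-vin cells were exposed to vincristine alone or with co-treatment by the test agent, with verapamil as positive control. Vincristine GI50 was read by SRB assay. Fold value = GI50 (vincristine alone) / GI50 (vincristine + test agent). At least three independent experiments.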

[4] = target: ATP-dependent translocase ABCB1 (Homo sapiens, UniProt P08183); assay: Inhibition of p-glycoprotein-mediated doxorubicin efflux in human KB cells assessed as doxorubicin accumulation preincubated for 1 hr prior doxorubicin addition measured after 3 hrs by fluorometric assay; assay type: cell-based
How it was run: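 KB-vin cells were seeded at 5 × 10³ per well and grown 72 h at 37 °C in 5% CO2, then washed. They were pretreated with sample or vehicle for 1 h, then doxorubicin was added to 10 final and incubated 3 h. Cells were washed in ice-cold PBS and lysed in 1% SDS/PBS; fluorescence was read at Ex 488/Em 580 nm. Value = fluorescence with compound / without, after control subtraction. Verapamil served as positive control.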

[5] = tested on: KB; assay: Reversal of p-glycoprotein-mediated multidrug resistance in human vincristine-resistance KB cells assessed as potentiation of vincristine-induced cytotoxicity at 4 uM after 48 hrs by SRB assay relative to verapamil; assay type: cell-based; how it was run: as §1
[6] = tested on: KB; assay: Cytotoxicity against human KB cells at 4 uM after 48 hrs by SRB assay; assay type: functional
[7] = tested on: KB; assay: Ratio of GI50 for human vincristine-resistance KB cells to GI50 for wild type human KB cells; assay type: functional

Sequence of ATP-dependent translocase ABCB1 (P08183 whole entry): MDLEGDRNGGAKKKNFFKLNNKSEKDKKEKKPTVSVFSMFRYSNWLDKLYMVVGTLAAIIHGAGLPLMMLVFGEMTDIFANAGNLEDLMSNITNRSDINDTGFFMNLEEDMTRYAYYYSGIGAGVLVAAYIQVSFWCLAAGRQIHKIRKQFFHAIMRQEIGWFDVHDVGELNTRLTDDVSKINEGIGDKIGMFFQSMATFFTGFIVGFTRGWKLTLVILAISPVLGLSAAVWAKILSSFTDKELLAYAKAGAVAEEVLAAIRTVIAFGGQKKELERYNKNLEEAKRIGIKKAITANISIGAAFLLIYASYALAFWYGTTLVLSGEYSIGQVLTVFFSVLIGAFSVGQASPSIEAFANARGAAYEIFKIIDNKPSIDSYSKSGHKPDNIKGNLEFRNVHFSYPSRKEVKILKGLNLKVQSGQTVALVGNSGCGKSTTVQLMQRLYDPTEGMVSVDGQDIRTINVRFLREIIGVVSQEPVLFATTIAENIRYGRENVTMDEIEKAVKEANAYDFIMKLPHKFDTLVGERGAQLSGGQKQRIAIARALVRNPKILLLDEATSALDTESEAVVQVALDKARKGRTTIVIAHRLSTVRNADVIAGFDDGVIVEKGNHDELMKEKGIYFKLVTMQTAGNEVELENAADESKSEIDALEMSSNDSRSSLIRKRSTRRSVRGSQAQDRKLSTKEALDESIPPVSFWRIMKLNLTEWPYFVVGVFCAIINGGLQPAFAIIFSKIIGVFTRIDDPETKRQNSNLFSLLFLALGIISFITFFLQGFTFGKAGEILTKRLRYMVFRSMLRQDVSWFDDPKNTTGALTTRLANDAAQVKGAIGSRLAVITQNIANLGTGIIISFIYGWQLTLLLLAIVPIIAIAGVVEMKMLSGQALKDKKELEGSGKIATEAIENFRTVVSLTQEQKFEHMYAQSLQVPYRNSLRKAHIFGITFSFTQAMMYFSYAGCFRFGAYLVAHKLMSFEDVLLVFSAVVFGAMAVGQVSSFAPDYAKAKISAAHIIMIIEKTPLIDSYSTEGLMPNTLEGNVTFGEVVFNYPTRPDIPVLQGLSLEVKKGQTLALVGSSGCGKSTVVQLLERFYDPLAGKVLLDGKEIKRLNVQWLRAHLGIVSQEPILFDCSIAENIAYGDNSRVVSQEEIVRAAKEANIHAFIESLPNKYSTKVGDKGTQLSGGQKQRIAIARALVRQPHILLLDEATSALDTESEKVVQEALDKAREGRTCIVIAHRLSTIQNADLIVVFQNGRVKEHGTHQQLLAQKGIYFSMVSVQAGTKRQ

Compound	EC50 [1] [µM]	IC50 [2] [µM]	fold change (FC) [3]	inhibition (INH) [4]	fold change (FC) [5]	GI50 [6] [µM]	RatioGI50 [7]
COc1cc(C)c2c(=O)c3c(OC)cc4c(c3oc2c1)[C@@H](OC(=O)[C@@]12CCC(C)(C(=O)O1)C2(C)C)[C@@H](OC(=O)[C@@]12CCC(C)(C(=O)O1)C2(C)C)C(C)(C)O4	0.14	> 10	518				
Cc1cc(=O)c2c(C)cc3c(c2o1)[C@@H](OC(=O)[C@@]12CCC(C)(C(=O)O1)C2(C)C)[C@@H](OC(=O)[C@@]12CCC(C)(C(=O)O1)C2(C)C)C(C)(C)O3	0.036	> 10	910	Active	20		
COc1cc2c(c3oc4c(C)cccc4c(=O)c13)[C@@H](OC(=O)[C@@]13CCC(C)(C(=O)O1)C3(C)C)[C@@H](OC(=O)[C@@]13CCC(C)(C(=O)O1)C3(C)C)C(C)(C)O2	1.52	> 10	1100		20		
Cc1cc(=O)c2ccc3c(c2o1)[C@@H](OC(=O)[C@@]12CCC(C)(C(=O)O1)C2(C)C)[C@@H](OC(=O)[C@@]12CCC(C)(C(=O)O1)C2(C)C)C(C)(C)O3	0.1	> 10	88				
COc1cc2c(c3oc4c(F)cccc4c(=O)c13)[C@@H](OC(=O)[C@@]13CCC(C)(C(=O)O1)C3(C)C)[C@@H](OC(=O)[C@@]13CCC(C)(C(=O)O1)C3(C)C)C(C)(C)O2	0.23	> 10	880				
COc1ccc(CCN(C)CCCC(C#N)(c2ccc(OC)c(OC)c2)C(C)C)cc1OC (stereo unspecified)			60				
COc1c(Br)c2c(c3oc4ccccc4c(=O)c13)[C@@H](OC(=O)[C@@]13CCC(C)(C(=O)O1)C3(C)C)[C@@H](OC(=O)[C@@]13CCC(C)(C(=O)O1)C3(C)C)C(C)(C)O2		> 10	1650		20		
COc1ccc2oc3c4c(cc(OC)c3c(=O)c2c1)OC(C)(C)[C@H](OC(=O)[C@@]12CCC(C)(C(=O)O1)C2(C)C)[C@@H]4OC(=O)[C@@]12CCC(C)(C(=O)O1)C2(C)C	0.121	> 10	343				
COc1cc2c(c3oc4ccccc4c(=O)c13)[C@@H](OC(=O)[C@@]13CCC(C)(C(=O)O1)C3(C)C)[C@@H](OC(=O)[C@@]13CCC(C)(C(=O)O1)C3(C)C)C(C)(C)O2	0.063	> 10	776	Active			
CCc1cc(=O)c2ccc3c(c2o1)[C@@H](OC(=O)[C@@]12CCC(C)(C(=O)O1)C2(C)C)[C@@H](OC(=O)[C@@]12CCC(C)(C(=O)O1)C2(C)C)C(C)(C)O3	0.07	> 10	132				
CC[C@]1(O)C[C@H]2CN(CCc3c([nH]c4ccccc34)[C@@](C(=O)OC)(c3cc4c(cc3OC)N(C=O)[C@H]3[C@@](O)(C(=O)OC)[C@H](OC(C)=O)[C@]5(CC)C=CCN6CC[C@]43[C@@H]65)C2)C1 [VINCRISTINE]						0.002	1320
CC1(C)Oc2ccc3c(=O)c4ccccc4oc3c2[C@@H](OC(=O)[C@@]23CCC(C)(C(=O)O2)C3(C)C)[C@H]1OC(=O)[C@@]12CCC(C)(C(=O)O1)C2(C)C	0.308	> 10	1260		20		
COc1cc2c(c3oc4cc(C)ccc4c(=O)c13)[C@@H](OC(=O)[C@@]13CCC(C)(C(=O)O1)C3(C)C)[C@@H](OC(=O)[C@@]13CCC(C)(C(=O)O1)C3(C)C)C(C)(C)O2	0.095	> 10	352				
COc1cc2c(c3oc4ccc(F)cc4c(=O)c13)[C@@H](OC(=O)[C@@]13CCC(C)(C(=O)O1)C3(C)C)[C@@H](OC(=O)[C@@]13CCC(C)(C(=O)O1)C3(C)C)C(C)(C)O2	0.1	> 10	1150		20		
COc1cccc2c(=O)c3c(OC)cc4c(c3oc12)[C@@H](OC(=O)[C@@]12CCC(C)(C(=O)O1)C2(C)C)[C@@H](OC(=O)[C@@]12CCC(C)(C(=O)O1)C2(C)C)C(C)(C)O4		> 10	1020		20		
CC1(C)Oc2cc(O)c3c(=O)c4ccccc4oc3c2[C@@H](OC(=O)[C@@]23CCC(C)(C(=O)O2)C3(C)C)[C@H]1OC(=O)[C@@]12CCC(C)(C(=O)O1)C2(C)C		> 10	< 24				
COc1cc2c(c3oc4cc(Br)ccc4c(=O)c13)[C@@H](OC(=O)[C@@]13CCC(C)(C(=O)O1)C3(C)C)[C@@H](OC(=O)[C@@]13CCC(C)(C(=O)O1)C3(C)C)C(C)(C)O2		> 10	264				
COc1ccc2c(=O)c3c(OC)cc4c(c3oc2c1)[C@@H](OC(=O)[C@@]12CCC(C)(C(=O)O1)C2(C)C)[C@@H](OC(=O)[C@@]12CCC(C)(C(=O)O1)C2(C)C)C(C)(C)O4	0.362	> 10	98				
CCc1cc(=O)c2c(C)cc3c(c2o1)[C@@H](OC(=O)[C@@]12CCC(C)(C(=O)O1)C2(C)C)[C@@H](OC(=O)[C@@]12CCC(C)(C(=O)O1)C2(C)C)C(C)(C)O3	0.1	> 10	677	Active			
COc1cc2c(c3oc4ccc(C)cc4c(=O)c13)[C@@H](OC(=O)[C@@]13CCC(C)(C(=O)O1)C3(C)C)[C@@H](OC(=O)[C@@]13CCC(C)(C(=O)O1)C3(C)C)C(C)(C)O2	0.065	> 10	388				
COc1cc2c(c3oc4cccc(C)c4c(=O)c13)[C@@H](OC(=O)[C@@]13CCC(C)(C(=O)O1)C3(C)C)[C@@H](OC(=O)[C@@]13CCC(C)(C(=O)O1)C3(C)C)C(C)(C)O2	0.15	> 10	1390		20		
